In general, IC50 refers to the concentration that inhibits the measured activity by half.

The values that follow come from ChEMBL document CHEMBL4373640, “Synthesis and antitumor activity of aza-brazilan derivatives containing imidazolium salt pharmacophores” (Medchemcomm, 2019).

One experiment relates to A549. The experiment is described as follows: Cytotoxicity against human A549 cells assessed as reduction in cell viability after 48 hrs by MTS assay. Type of experiment: functional, cell-based. The settings on record: A549, 48 h. An outline of the steps: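 Cells (5 × 10^3 per well) were plated 12 h before treatment, then exposed continuously to compound for 48 h. MTS was added, with 1–4 h incubation at 37 °C and OD read at 490 nm. IC50 is the concentration cutting OD by 50% versus untreated cells, taken from dose–response curves. Values are the mean of three independent determinations.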
For orientation: Formazan colour is commonly taken as a measure of viable cells.

Experiment [1] is described as follows: Cell cycle arrest in human SMMC-7221 cells assessed as accumulation at S phase at 1 uM after 24 hrs by propidium iodide/RNase A staining based FACSCalibur flow cytometry analysis (reference value: 14.733 +/- 1.29 %). Type of experiment: functional. (Flow cytometry measures light scatter and fluorescence of single cells or particles in a stream.)
The nature of experiment [2]: Cell cycle arrest in human SMMC-7221 cells assessed as accumulation at S phase at 2 uM after 24 hrs by propidium iodide/RNase A staining based FACSCalibur flow cytometry analysis (reference value: 14.733 +/- 1.29 %). The format is functional.
Experiment [3] is described as follows: Cell cycle arrest in human SMMC-7221 cells assessed as accumulation at sub-G1 phase at 4 uM after 24 hrs by propidium iodide/RNase A staining based FACSCalibur flow cytometry analysis (reference value: 4.03 +/- 0.47 %). The format is functional.
A short description of experiment [4]: Induction of apoptosis in human SMMC-7221 cells assessed as early apoptotic cells at 0.5 uM after 48 hrs by AnnexinV-FITC/propidium iodide staining based FACSCalibur flow cytometry analysis (reference value: 0.106 %). The format is functional.
A short description of experiment [5]: Induction of apoptosis in human SMMC-7221 cells assessed as viable cells at 1 uM after 48 hrs by AnnexinV-FITC/propidium iodide staining based FACSCalibur flow cytometry analysis (reference value: 89.8 %). The format is functional. The settings on record: SMMC-7221, 48 h, read-out: Activity.
The nature of experiment [6]: Induction of apoptosis in human SMMC-7221 cells assessed as late apoptotic cells at 1 uM after 48 hrs by AnnexinV-FITC/propidium iodide staining based FACSCalibur flow cytometry analysis (reference value: 7.7 %). Type of experiment: functional.
Experiment [7] is described as follows: Induction of apoptosis in human SMMC-7221 cells assessed as necrotic cells at 1 uM after 48 hrs by AnnexinV-FITC/propidium iodide staining based FACSCalibur flow cytometry analysis (reference value: 2.34 %). Type of experiment: functional.
Experiment [8] is described as follows: Induction of apoptosis in human SMMC-7221 cells assessed as viable cells at 2 uM after 48 hrs by AnnexinV-FITC/propidium iodide staining based FACSCalibur flow cytometry analysis (reference value: 89.8 %). Type of experiment: functional. The conditions noted are these: SMMC-7221, 48 h, read-out: Activity.
Experiment [9] is described as follows: Induction of apoptosis in human SMMC-7221 cells assessed as late apoptotic cells at 2 uM after 48 hrs by AnnexinV-FITC/propidium iodide staining based FACSCalibur flow cytometry analysis (reference value: 7.7 %). The format is functional.

As to `COc1cccc2c1N(CCCn1c[n+](Cc3ccc(C)cc3)c3cc(C)c(C)cc31)C[C@@H]1Cc3ccc(Br)cc3[C@H]21.[Br-]`, the IC50 in the experiment with A549 worked out at 1300 nM. In addition, the Activity was found to be 10.18% in experiment [1]; 9.27% in [2]; 18.65% in [3]; 0.314% in experiment [4]; 14.6% in [6]; 5.66% in [7]. In experiment [9], the Activity is 16%. For the same molecule, the viability at 1 µM in experiment [5] amounted to 79.2%. Further, the viability at 2 µM in experiment [8] was determined as 77.7%.
